Active and inactive are the calls of the source. No cut-off for these calls is given here.
Tests used:
[1] = tested on: MDA-MB-231; assay: Antiproliferative activity against human MDA-MB-231 cells expressing p53 R280K mutant assessed as inhibition of cell growth incubated for 24 hrs by WST-1 assay; type: functional, cell-based; details: MDA-MB-231, 24 h
Summary of the method: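 WST-1 proliferation assay. Compound diluted in DMSO and added to cells at 1% DMSO final. 4,000 cells/well in duplicate; DMSO-only wells as control, cell-free medium wells for background.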

[2] = tested on: MDA-MB-231; assay: Antiproliferative activity against human MDA-MB-231cells expressing p53 R280K mutant assessed as inhibition of cell growth at 10 to 50 uM incubated for 24 hrs by WST-1 assay; type: functional, cell-based; details: dose 10-50 µM
Summary of the method: (§1)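 WST-1 proliferation assay. Compound diluted in DMSO so that 10 μl of stock in 1 ml of cells (40,000 cells/ml) gives the test concentration at 1% DMSO. Cells plated at 4,000/well in duplicate and incubated at 37 °C for 24 h or 72 h. Result given as % of the 1% DMSO control.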

[3] = tested on: MDA-MB-231; assay: Induction of apoptosis in human MDA-MB-231 cells expressing p53 R280K mutant assessed fold increase in number of Annexin-V stained cells at 6 to 12 uM incubated for 24 hrs by AnnexinV-FITC and PI staining based flow cytometry relative to control; type: functional; details: dose 6-12 µM
Summary of the method: (§2)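 24 h treatment, DMSO control. Cells scraped, washed in PBS, then given fluorochrome-conjugated Annexin V for 15 min at RT in the dark, followed by PI (0.1 µg/ml) in binding buffer. Read by flow cytometry on LSRFortessa. Annexin V-positive cells expressed relative to the DMSO control.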

[4] = tested on: MDA-MB-231; assay: Induction of apoptosis in human MDA-MB-231 cells expressing p53 R280K mutant assessed as decrease in level of uncleaved caspase 3 level at 6 to 12 uM measured after 24 hrs by western blotting analysis; type: functional, cell-based; details: dose 6-12 µM
Summary of the method: (§3)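 Cells treated with DMSO or compound at 6 or 12 µM for 24 h, then lysed in Tris-Cl pH 8.0/NaCl/glycerol/NP-40/EDTA buffer with protease inhibitors. 100 µg lysate resolved on 4-12% SDS-PAGE and blotted to PVDF. Probed with anti-PARP or anti-caspase 3, then HRP secondary and ECL. GAPDH reprobe as control.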

[5] = tested on: MDA-MB-468; assay: Induction of apoptosis in human MDA-MB-468 cells expressing p53 R273H mutant assessed as decrease in level of uncleaved caspase 3 level at 6 to 12 uM measured after 24 hrs by western blotting analysis; type: functional, cell-based; details: dose 6-12 µM; summary of the method: as §3
[6] = tested on: MDA-MB-231; assay: Induction of apoptosis in human MDA-MB-231 cells expressing p53 R280K mutant assessed as decrease in level of uncleaved PARP1 level at 6 to 12 uM measured after 24 hrs by western blotting analysis; type: functional, cell-based; details: dose 6-12 µM; summary of the method: as §3
[7] = tested on: MCF7; assay: Induction of apoptosis in human MCF7 cells expressing wild type p53 assessed as decrease in level of uncleaved PARP1 level at 6 to 12 uM measured after 24 hrs by western blotting analysis; type: functional, cell-based; details: dose 6-12 µM; summary of the method: as §3
[8] = tested on: MCF7; assay: Downregulation of p53 expression in human MCF7 cells at 6 to 12 uM measured after 24 hrs by immunoblot analysis; type: functional, cell-based; details: dose 6-12 µM
Summary of the method: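 24 h exposure to 6 or 12 μM, DMSO control. Lysis in Tris pH 8.0/NaCl/glycerol/NP-40/EDTA buffer with protease inhibitors. 20 µg (MDA-MB-231, MDA-MB-468) or 50 µg (MCF-7) of lysate run on 4-12% SDS-PAGE. Blot probed with p53 DO-1, GAPDH used for reprobe/loading. Triplicate experiments.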

[9] = tested on: Cellular tumor antigen p53 (Homo sapiens), P04637 [R273H]; assay: Reactivation of transactivation function to p53 R273H mutant in human MDA-MB-468 cells assessed as increase in NOXA mRNA expression at 6 uM incubated for 4 hrs by qRT-PCR analysis; type: cell-based; details: filed as activator
Summary of the method: (§4)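 Cells treated with DMSO or 6 µM test compound for 4 h. RNA extracted, cDNA synthesised, transcript measured by TaqMan qRT-PCR and normalised to GAPDH. Averages from triplicates of repeated experiments, with standard deviation.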

[10] = molecular target: Cellular tumor antigen p53 (Homo sapiens) (UniProt P04637); assay: Activation of p53 in human MCF7 cells assessed as increase in NOXA mRNA expression at 6 uM incubated for 4 hrs by qRT-PCR analysis; type: cell-based; details: filed as activator; summary of the method: as §4
[11] = tested on: MDA-MB-468; assay: Cell cycle arrest in human MDA-MB-468 cells expressing p53 R273H mutant assessed as accumulation of cells at G1 phase at 6 uM measured after 24 hrs by PI staining based flow cytometry (reference value: 30.6%); type: functional
[12] = tested on: MCF7; assay: Cell cycle arrest in human MCF7 cells expressing wild type p53 assessed as accumulation of cells at G2/M phase at 6 uM measured after 24 hrs by PI staining based flow cytometry (reference value: 21.3%); type: functional
[13] = tested on: MDA-MB-436; assay: Antiproliferative activity against human p53-null MDA-MB-436 cells assessed as inhibition of cell growth at 10 to 50 uM measured after 24 to 72 hrs by WST-1 assay; type: functional, cell-based; details: dose 10-50 µM, time 24-72 hrs; summary of the method: as §1
[14] = tested on: MDA-MB-468; assay: Antiproliferative activity against human MDA-MB-468 cells transfected with p53 siRNA assessed as inhibition of cell growth at 5 to 25 uM measured after 24 hrs by WST-1 assay; type: functional, cell-based; details: dose 5-25 µM
Summary of the method: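 MDA-MB-468 cells plated at 50-60% confluence 24 h before transfection. p53 SMARTpool or non-specific siRNA (0.430 nmol) given with Lipofectamine 2000 in Opti-MEM for 5 h, repeated after 24 h. Drug or DMSO added 72 h after the first transfection. Proliferation read by WST-1, % of DMSO control.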

[15] = tested on: MCF-10A; assay: Cytotoxicity against human MCF10A cells expressing wild type p53 assessed as inhibition of cell growth at 10 to 50 uM incubated for 24 to 72 hrs by WST-1 assay; type: functional, cell-based; details: dose 10-50 µM, time 24-72 hrs
[16] = tested on: MCF7; assay: Inhibition of colony formation in human MCF7 cells expressing wild type p53 assessed as decrease in number of colonies at 1.5 to 24 uM incubated for 24 hrs followed by incubation in fresh medium for 10 days by methylene blue staining based analysis; type: functional, cell-based; details: dose 1.5-24 µM
Summary of the method: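 500 cells/well seeded 24 h before treatment. Cells exposed to compound or DMSO control for 24 h at 37 °C, then grown 10 days at 37 °C in RPMI with 10% FBS. Colonies fixed in methanol, stained with methylene blue and counted. Survival expressed as percent of DMSO control.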

[17] = tested on: MDA-MB-468; assay: Induction of apoptosis in human MDA-MB-468 cells expressing p53 R273H mutant assessed as increase in level of cleaved PARP1 level at 6 to 12 uM measured after 24 hrs by western blotting analysis; type: functional, cell-based; details: dose 6-12 µM; summary of the method: as §3
[18] = tested on: MDA-MB-468; assay: Induction of apoptosis in human MDA-MB-468 cells expressing p53 R273H mutant assessed increase in number of Annexin-V stained cells at 6 to 12 uM incubated for 24 hrs by AnnexinV-FITC and PI staining based flow cytometry; type: functional, cell-based; details: dose 6-12 µM; summary of the method: as §2
[19] = Octanol-water partition coefficient, logP of the compound by HPLC-MS analysis; type: physicochemical; details: 18 h
Summary of the method: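 Compound (10 µL of 10 mM DMSO stock) added to 0.5 mL octanol plus 0.5 mL sodium phosphate buffer pH 7.4. Stirred 18 h, centrifuged 2 h at 3600 rpm. Concentration in each phase measured by LC-MS on a C18 column.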

Row | Structure (SMILES) | IC50 [1] [µM] | Activity [2] | fold change (FC) [3] | Activity [4] | Activity [5] | Activity [6] | Activity [7] | inhibition [8] | Activity [9] | Activity [10] | Activity [11] [%] | Activity [12] [%] | Activity [13] | Activity [14] | Activity [15] | inhibition [16] | Activity [17] | Activity [18] | logP [19]
1 | S=C=NCCCC12CC3CC(CC(C3)C1)C2 | 12 | Dose-Dependent Effect | 2 | Active | Active | Active | inactive | inactive | Active | Active | 53.2 | 24.3 | inactive | inactive | inactive | Active | Active |  | 
2 | [Se]=C=NCCC12CC3CC(CC(C3)C1)C2 | 6 |  |  | Active | Active | Active | inactive |  | Active | Active |  |  |  |  | inactive | Active | Active | Active | 4.05
